Assay results published in publication PMC4153964 (Drugs in R&D, 2014).
Like-named read-outs stand apart in the source and are kept apart here.

Key:
[1] = system: cytochrome P450 (CYP); conditions: cited from earlier work
[2] = stated as known, no reference given; cited from earlier work
[3] = Tolerability assessments; format: in vivo, healthy Korean male volunteers
Procedure, shortened: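 Subjects receiving more than one dose were included. Medical staff monitored adverse events after dosing. Vital signs were taken seated after ≥5 min rest. 12-lead ECG was recorded before blood sampling. Physical examinations were done, and hematology, biochemistry and urinalysis were drawn after >8 h fasting. Investigators judged abnormal findings for clinical significance and relation to study drug.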

[4] = format: in vivo, healthy Korean male volunteers; conditions: for Pharmacokinetic effect on the co-administered drug: steady-state gemigliptin 50 mg, single-dose glimepiride 4 mg
Procedure, shortened: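 Randomized open-label crossover. Oral gemigliptin 50 mg once daily for 6 days with glimepiride 4 mg co-administered on day 7, versus single glimepiride 4 mg. Heparinized plasma was sampled to 24 h (days 6–7 at 0–14 h, day 8 at 0 h). LC–MS/MS; LLOQ 0.5 ng/mL gemigliptin, 1 ng/mL glimepiride. Non-compartmental AUC by linear-up/log-down trapezoidal method. Log-transformed GMRs with 90 % CI from mixed-effects ANOVA.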

[5] = cited from earlier work
[6] = cited from earlier work; for t max: oral
[7] = cited from earlier work; remark: listed apart in the source
[8] = single ascending-dose study, healthy volunteers, 50–400 mg
[9] = glimepiride 4 mg + gemigliptin 50 mg, day 7
[10] = glimepiride 4 mg single dose only
[11] = another study, subjects all Caucasian
[12] = single-dose 4 mg, healthy volunteers, ref Malerczyk et al. [20]
[13] = plasma, glimepiride 4 mg single dose only

For N[C@@H](CC(=O)N1CCc2c(nc(C(F)(F)F)nc2C(F)(F)F)C1)CN1CC(F)(F)CCC1=O [Gemigliptin], the “inhibitory or induction potential” value ([1]; gemigliptin and its metabolites, preclinical studies, ref Gemigliptin IB version 6.0, September 2012) is given as “very low”, the major metabolic route ([1]; preclinical studies, ref Gemigliptin IB version 6.0, September 2012) is given as “via cytochrome P450 (CYP) 3A4” and the effects on cytochromes ([1]; stated as known, no reference given) is given as “no significant effects on cytochromes”. For the same molecule, the protein binding [2] was “no strong protein-binding characteristics”, the “Adverse events during dosing (events and participants)” value ([3]; repeated gemigliptin dosing, 50 mg/day, 23 participants) was “six AEs occurred in four participants” and the “Adverse events considered possibly related to the study drug” value ([3]; rhinorrhea, constipation, and headache) was “three AEs in three participants were considered possibly related to the study drug”. It also gave a t max ([4]; male, human, plasma, oral, 50 mg, t max,ss, median (min–max), plasma, day 6, gemigliptin 50 mg once daily only) of 1.5 h, an AUC ([4]; male, human, plasma, po, 50 mg) of 798 ng·h/mL and a Cmax ([4]; male, human, plasma, po, 50 mg, C max,ss, mean (SD), plasma, day 6, gemigliptin 50 mg once daily only, oral) of 80.2 ng/mL. For the same molecule, the “Pharmacokinetic effect on the co-administered drug” value [4] was “nor did gemigliptin affect the pharmacokinetics of single-dose glimepiride”, the half-life ([5]; day 1 of a previous study using 24 h sampling) was 7.4 to 9.3 h and the accumulation ([5]; previous multiple-dose study) was “accumulation was reported”. For the same molecule, the half-life ([5]; previous multiple-dose study) was “approximately 17 h”, the half-life ([5]; previously reported by multiple-dose studies, sampling ≤72 h after the last dose) was 16.6 to 20.1 h and the “mean t ½” value [5, 8] was 16.7 to 21.3 h. For the same molecule, the t max [5, 8] was 0.5 to 5.1 h.
For CCC1=C(C)CN(C(=O)NCCc2ccc(S(=O)(=O)NC(=O)N[C@H]3CC[C@H](C)CC3)cc2)C1=O [Glimepiride], the “t max, median (min–max)” value [4, 9] was 3.0 (2.0–5.0) h, the “t max, median (min–max)” value [4, 10] was 4.0 (2.0–5.0) h and the “Pharmacokinetic effect on the co-administered drug” value [4] was “no pharmacokinetic effects on steady-state gemigliptin”. The accumulation ([6]; after multiple dosing) was “without accumulation”, the oral absorption ([6]; after oral administration) was “completely absorbed” and the “AUClast (geometric mean)” value [6, 11] was 8,753 ng · h/mL. The “geometric C max mean” value [6, 11] was 1,084 ng/mL, the half-life [6] was under 5 h and the accumulation ([6]; multiple doses, 1 day vs 7 days, T2DM patients) was “does not accumulate”. The t max ([6]; T2DM patients) was 2.4 to 3.75 h, the t max ([6]; healthy volunteers) was 0.7 to 2.8 h and the “mean AUC” value [6, 12] was 1,297 μg/L · h. The “mean C max” value [6, 12] was 307.8 ng/mL.
For CCC1=C(C)CN(C(=O)NCCc2ccc(S(=O)(=O)NC(=O)NC3CCC(CO)CC3)cc2)C1=O (stereo not drawn) [M1], the “t max, median (min–max)” value [4, 9] was 4.0 (3.0–6.0) h, the “t max, median (min–max)” value [4, 10] was 4.0 (3.0–6.0) h and the “AUClast, mean (SD)” value [4, 13] was 189.88 (52.77) ng · h/mL. For the same molecule, the “C max, mean (SD)” value [4, 13] was 28.26 (8.40) ng/mL.
For OC(Cn1cncn1)(Cn1cncn1)c1ccc(F)cc1F [fluconazole], the “effect on plasma concentrations of glimepiride” value [7] is given as “increase plasma concentrations of glimepiride”.
In the case of CC#CCn1c(N2CCC[C@@H](N)C2)nc2c1c(=O)n(Cc1nc(C)c3ccccc3n1)c(=O)n2C [linagliptin], the “pharmacokinetics on coadministration of linagliptin and glyburide” value ([7]; linagliptin 5 mg/day × 6 days, glyburide single-dose 1.75 mg) is given as “not affected”.
For N[C@@H](CC(=O)N1CCn2c(nnc2C(F)(F)F)C1)Cc1cc(F)c(F)cc1F [sitagliptin], the “effect on the pharmacokinetics of glyburide” value [7] is given as “does not affect the pharmacokinetics of glyburide”.
